Test results taken from article PMC10883021 (ACS Omega, 2024).
Like-named read-outs stand apart in the source and are kept apart here.

How the values were obtained:
[1] = tested on: MDA-MB-231 breast cancer cells; conditions: 0–100 μM; cited from earlier work
[2] = tested on: T47D breast cancer cell line; experiment: MTT cell viability assay, T47D breast cancer cells; assay type: cell-based, human; conditions: 48 h, read-out: IC50 on T47D
Summary of the method: (§1)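 Cells grown in DMEM with 10% FBS, 100 units/ml penicillin/streptomycin and 2 mM L-glutamine at 37 °C, 5% CO₂. 5 × 10³ cells/well were seeded and attached overnight, then given test compound at 0–200 μM for 48 h. MTT was added for 4 h at 37 °C and absorbance read at 570 nm. Viability was taken relative to untreated control cells. Mean ± SD from at least three independent experiments.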

[3] = tested on: MDA-MB-231 breast cancer cell line; experiment: MTT cell viability assay, MDA-MB-231 breast cancer cells; assay type: cell-based, human; conditions: read-out: IC50 on MDA-MB-231
Summary of the method: as §1

[4] = tested on: MCF-7 breast cancer cells; conditions: 0–100 μM; cited from earlier work
[5] = tested on: HaCaT human keratinocyte cell line; experiment: MTT cell viability assay, HaCaT control cells; assay type: cell-based; conditions: 48 h, read-out: IC50 on HaCaT (human fibroblasts in text)
Summary of the method: as §1

IC50 ([2]; Homo sapiens, T47D)	IC50 ([3]; Homo sapiens, MDA-MB-231, 48 h)	IC50 ([2]; MTT, 0–200 μM)	IC50 ([3]; MTT, 48 h, 0–200 μM)	Compound	cytotoxic effect on MDA-MB-231 [1]	cytotoxic effect on MCF-7 [4]	IC50 ([5]; Homo sapiens, HaCaT)	IC50 ([5]; MTT, 0–200 μM)
67.7 ± 5.9 µM	67.2 ± 5.72 µM			O=Cc1ccc(O)c(O)c1 [Compound 11, 3,4-dihydroxybenzaldehyde]	did not show an anticancer effect	did not show an anticancer effect	115 ± 7.69 µM	
				COc1cc([C@@H]2c3cc4c(cc3[C@@H](O[C@@H]3O[C@@H]5CO[C@@H](C)O[C@H]5[C@H](O)[C@H]3O)[C@H]3COC(=O)[C@H]23)OCO4)cc(OC)c1O [etoposide, reference compound]			4.86 ± 0.35 µM	
		44.4 ± 2.7 µM	63.8 ± 10.3 µM	coelonin [Compound 10]				114 ± 7.65 µM
